Data set [1] concerns Liver. Nature of the data set: Drug uptake in Sprague-Dawley rat liver S9 fraction treated with (S)-Isopropyl 2-(((R)-(((2R,3S,5R)-5-(5-fluoro-2,4-dioxo-3,4-dihydropyrimidin-1(2H)-yl)-3-hydroxytetrahydrofuran-2-yl)methoxy)((2-methylbenzyl)oxy)phosphoryl)amino)propanoate at 20 ug/mL after 20 mins by HPLC-MS/MS analysis in absence of NADPH. The class given is ADME. To be noted: s9, 20 min. In a few lines: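 Rat liver S9 (10 mg/mL) incubated with compound at 20 μg/mL. Parent, intermediate A and FdUMP followed over time by HPLC-MS/MS. Negative control run without NADPH.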

Data set [2] has as its system Plasma. Nature of the data set: Drug uptake in Sprague-Dawley rat plasma treated with (S)-Isopropyl 2-(((R)-(((2R,3S,5R)-5-(5-fluoro-2,4-dioxo-3,4-dihydropyrimidin-1(2H)-yl)-3-hydroxytetrahydrofuran-2-yl)methoxy)((2-methylbenzyl)oxy)phosphoryl)amino)propanoate. The class given is ADME, cell-free.
Data set [3] has as its system Liver. Description: Drug uptake in Sprague-Dawley rat liver treated with (S)-Isopropyl 2-(((R)-(((2R,3S,5R)-5-(5-fluoro-2,4-dioxo-3,4-dihydropyrimidin-1(2H)-yl)-3-hydroxytetrahydrofuran-2-yl)methoxy)((2-methylbenzyl)oxy)phosphoryl)amino)propanoate. The class given is ADME, tissue-based. To be noted: in vivo.
The subject of data set [4] is Plasma. Description: AUC (infinity) in Sprague-Dawley rat plasma assessed as FDUR formation at 23.62 mg/kg administered through oral gavage measured up to 24 hrs by HPLC-MS/MS analysis. The class given is ADME, organism-based. More on the design: dose 23.62 mg/kg, time infinity, route oral. Conditions: in vivo. A digest of the protocol: (§1)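 Male Sprague-Dawley rats (220 ± 20 g), single gavage of 0.096 mmol/kg. FDUR was dosed in H2O; the prodrugs were dosed in 20% hydroxypropyl-β-cyclodextrin. n = 3 per time point, sampled at 0.25–24 h. Plasma (EDTA-K2, cardiac puncture) and freeze-clamped liver were homogenized in 20 mM EDTA-K2/70% MeOH. Analytes measured by HPLC-MS/MS in ESI negative mode.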

Data set [5] concerns Plasma. Description: Cmax in Sprague-Dawley rat plasma assessed as 5-FU formation at 23.62 mg/kg administered through oral gavage measured up to 24 hrs by HPLC-MS/MS analysis. The class given is ADME, organism-based. Conditions: in vivo. Set-up: dose 23.62 mg/kg, route oral. A digest of the protocol: as §1
Data set [6] has as its system Liver. Description: AUC (infinity) in Sprague-Dawley rat liver assessed as 5-FU formation at 23.62 mg/kg administered through oral gavage measured up to 24 hrs by HPLC-MS/MS analysis. The class given is ADME, organism-based. Conditions: in vivo. More on the design: dose 23.62 mg/kg, time infinity, route oral. A digest of the protocol:
as §1

Data set [7] deals with Plasma. Description: Cmax in Sprague-Dawley rat plasma assessed as FDUR formation at 23.62 mg/kg administered through oral gavage measured up to 24 hrs by HPLC-MS/MS analysis. The class given is ADME, organism-based. Set-up: dose 23.62 mg/kg, route oral. Conditions: in vivo. In a few lines: as §1
The test system of data set [8] is Plasma. Description: AUC (infinity) in Sprague-Dawley rat plasma assessed as 5-FU formation at 23.62 mg/kg administered through oral gavage measured up to 24 hrs by HPLC-MS/MS analysis. The class given is ADME, organism-based. Set-up: dose 23.62 mg/kg, route oral, time infinity. Conditions: in vivo. In a few lines: as §1
Data set [9] deals with Liver. Nature of the data set: Cmax in Sprague-Dawley rat liver assessed as 5-FU formation at 23.62 mg/kg administered through oral gavage measured up to 24 hrs by HPLC-MS/MS analysis. More on the design: dose 23.62 mg/kg, route oral. To be noted: in vivo. The class given is ADME, organism-based. A digest of the protocol: as §1
Data set [10] deals with Liver. Nature of the data set: AUC (infinity) in Sprague-Dawley rat liver assessed as FdUMP formation at 23.62 mg/kg administered through oral gavage measured up to 24 hrs by HPLC-MS/MS analysis. Set-up: dose 23.62 mg/kg, time infinity, route oral. The class given is ADME, organism-based. Conditions: in vivo. A digest of the protocol: as §1
A short description of data set [11]: Ratio of FdUMP AUC (infinity) in Sprague-Dawley rat liver to FDUR AUC (infinity) in Sprague-Dawley rat plasma at 23.62 mg/kg administered through oral gavage. The class given is ADME, organism-based. Conditions: in vivo.
The subject of data set [12] is Liver. Nature of the data set: Cmax in Sprague-Dawley rat liver assessed as FdUMP formation at 23.62 mg/kg administered through oral gavage measured up to 24 hrs by HPLC-MS/MS analysis. The class given is ADME, organism-based. More on the design: dose 23.62 mg/kg, route oral. To be noted: in vivo. A digest of the protocol: as §1

Turning to `Cc1ccccc1C(=O)O` [TOLUIC ACID], the Drug metabolism entry in the data set on Liver [1] is given as “metabolite_detected”.

In the case of `Cc1ccccc1C(=O)NCC(=O)O`, the Drug uptake result with Plasma [2] and in the data set with Liver [3] was “metabolite_detected” each time.

Usually Cmax stands for the highest concentration seen after dosing. As for `O=c1[nH]c(=O)n([C@H]2C[C@H](O)[C@@H](CO)O2)cc1F` [FLOXURIDINE], the AUC in the data set with Plasma [4] was 308 ng·h/mL; in the data set on Liver [6], 232 ng·h/g; in the data set on Plasma [8], 209 ng·h/mL; in the data set with Liver [10] it was < 34 ng·h/g. Further, the Cmax was found to be 169 ng/mL in the data set with Plasma [5], 180 ng/mL with Plasma [7], 60 ng/g with Liver [9] and 9 ng/g with Liver [12]. Further, the “Ratio AUC” value in [11] is recorded as < 0.11.

These data come from ChEMBL document CHEMBL3813647, “Discovery of an Orally Active and Liver-Targeted Prodrug of 5-Fluoro-2'-Deoxyuridine for the Treatment of Hepatocellular Carcinoma” (J Med Chem, 2016).
